Data published in ChEMBL document CHEMBL4304782, “Antioxidant, Anti-inflammatory, and Neuroprotective Effects of Novel Vinyl Sulfonate Compounds as Nrf2 Activator” (ACS Med Chem Lett, 2019).

Legend:
[1] = molecular target: T1, Nuclear factor erythroid 2-related factor 2 (Homo sapiens, UniProt Q16236); assay: Activation of ED-tagged Nrf2 in human U2OS cells co-expressing Keap1 assessed as induction of NRF2 translocation to nucleus after 6 hrs by beta-galactosidase based chemiluminescent assay; assay type: cell-based
T1 sequence (Q16236 whole entry): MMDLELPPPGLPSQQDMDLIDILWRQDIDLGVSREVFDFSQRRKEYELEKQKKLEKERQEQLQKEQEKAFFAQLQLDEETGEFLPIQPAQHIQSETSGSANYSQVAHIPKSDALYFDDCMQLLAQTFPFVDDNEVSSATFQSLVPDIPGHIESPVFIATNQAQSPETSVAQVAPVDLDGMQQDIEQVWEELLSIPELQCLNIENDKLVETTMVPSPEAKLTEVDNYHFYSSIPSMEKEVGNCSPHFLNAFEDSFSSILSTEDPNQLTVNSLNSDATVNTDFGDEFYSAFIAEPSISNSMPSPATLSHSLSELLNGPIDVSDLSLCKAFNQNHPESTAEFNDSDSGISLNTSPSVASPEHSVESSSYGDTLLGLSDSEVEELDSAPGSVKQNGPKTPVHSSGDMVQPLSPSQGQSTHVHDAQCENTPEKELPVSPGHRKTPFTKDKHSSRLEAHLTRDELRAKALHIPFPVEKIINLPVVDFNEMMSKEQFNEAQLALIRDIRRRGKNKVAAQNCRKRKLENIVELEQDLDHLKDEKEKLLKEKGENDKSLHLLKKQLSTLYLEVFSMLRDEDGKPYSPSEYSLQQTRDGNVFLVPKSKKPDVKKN

[2] = molecular target: T2, Nuclear factor erythroid 2-related factor 2 (Mus musculus) (UniProt Q60795); assay: Activation of Nrf2 in mouse BV-2 cells assessed as upregulation of HO-1 mRNA expression at 1 to 10 uM incubated for 3 hrs by RT-qPCR analysis relative to control; assay type: cell-based
T2 sequence (whole entry): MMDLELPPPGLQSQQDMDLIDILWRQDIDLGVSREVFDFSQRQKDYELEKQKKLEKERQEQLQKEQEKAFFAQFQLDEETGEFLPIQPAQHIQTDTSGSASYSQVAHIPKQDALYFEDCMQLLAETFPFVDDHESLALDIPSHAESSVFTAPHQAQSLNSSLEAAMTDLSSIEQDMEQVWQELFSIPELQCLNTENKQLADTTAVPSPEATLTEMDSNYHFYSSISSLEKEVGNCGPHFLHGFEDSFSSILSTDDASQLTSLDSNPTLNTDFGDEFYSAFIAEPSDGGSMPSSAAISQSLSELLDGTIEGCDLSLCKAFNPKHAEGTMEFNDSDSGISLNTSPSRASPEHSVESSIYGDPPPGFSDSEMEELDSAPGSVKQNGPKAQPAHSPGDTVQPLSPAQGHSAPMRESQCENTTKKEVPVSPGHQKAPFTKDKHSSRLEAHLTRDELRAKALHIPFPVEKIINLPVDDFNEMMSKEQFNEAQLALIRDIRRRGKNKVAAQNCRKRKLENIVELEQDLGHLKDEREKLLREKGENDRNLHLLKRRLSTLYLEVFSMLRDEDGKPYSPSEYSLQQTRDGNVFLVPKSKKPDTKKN
Outline: (§1)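 BV-2 cells exposed to a range of concentrations for 3 h; HO-1, GCLM and GCLC mRNA quantified by RT-qPCR, normalized to β-actin; at least duplicate cultures, fold of untreated control ± SEM; paired t test.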

[3] = molecular target: T2, Nuclear factor erythroid 2-related factor 2 (Mus musculus); assay: Activation of Nrf2 in mouse BV-2 cells assessed as upregulation of GCLM mRNA expression at 1 to 10 uM incubated for 3 hrs by RT-qPCR analysis relative to control; assay type: cell-based; outline: as §1
[4] = molecular target: T2, Nuclear factor erythroid 2-related factor 2 (Mus musculus); assay: Activation of Nrf2 in mouse BV-2 cells assessed as upregulation of GCLC mRNA expression at 1 to 10 uM incubated for 3 hrs by RT-qPCR analysis relative to control; assay type: cell-based; outline: as §1
[5] = molecular target: T2, Nuclear factor erythroid 2-related factor 2 (Mus musculus); assay: Activation of Nrf2 in mouse BV-2 cells assessed as increase in HO-1 level at 0.3 to 10 uM incubated for 12 hrs by Western blot analysis relative to control; assay type: cell-based
Outline: (§2)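 BV-2 cells treated for 12 h; HO-1, GCLM, GCLC protein by Western blot, normalized to β-actin; at least duplicate cultures, fold induction over untreated control ± SEM; paired t test.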

[6] = molecular target: T2, Nuclear factor erythroid 2-related factor 2 (Mus musculus); assay: Activation of Nrf2 in mouse BV-2 cells assessed as increase in GCLM level at 0.3 to 10 uM incubated for 12 hrs by Western blot analysis relative to control; assay type: cell-based; outline: as §2
[7] = Cytotoxicity against mouse BV2 cells assessed as cell viability at 1 uM incubated for 6 hrs by CCK-8 assay relative to control; assay type: cell-based, BV-2; settings: read-out: Activity
Outline: (§3)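 BV-2 cells exposed to compound for 6 h, then viability measured; percent survival reported.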

[8] = Cytotoxicity against mouse BV2 cells assessed as cell viability at 3 uM incubated for 6 hrs by CCK-8 assay relative to control; assay type: cell-based, BV-2; settings: read-out: Activity; outline: as §3
[9] = Cytotoxicity against mouse BV2 cells assessed as cell viability at 10 uM incubated for 6 hrs by CCK-8 assay relative to control; assay type: cell-based, BV-2; settings: read-out: Activity; outline: as §3
[10] = molecular target: T2, Nuclear factor erythroid 2-related factor 2 (Mus musculus); assay: Activation of Nrf2 in mouse BV-2 cells assessed as increase in nuclear Nrf2 level by Western blot analysis; assay type: cell-based
Outline: (§4)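 BV-2 microglia treated 0.3–10 μM; Nrf2 measured by Western blot in nuclear extracts and whole-cell lysates; at least duplicate cultures, averaged, expressed as fold of untreated control ± SEM; paired t test.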

[11] = molecular target: T2, Nuclear factor erythroid 2-related factor 2 (Mus musculus); assay: Activation of Nrf2 in mouse BV-2 cells assessed as increase in nuclear Nrf2 level at 0.3 uM by Western blot analysis relative to control; assay type: cell-based; outline: as §4
[12] = molecular target: T2, Nuclear factor erythroid 2-related factor 2 (Mus musculus); assay: Activation of Nrf2 in mouse BV-2 cells assessed as increase in nuclear Nrf2 level at 10 uM by Western blot analysis relative to control; assay type: cell-based; outline: as §4
[13] = molecular target: T2, Nuclear factor erythroid 2-related factor 2 (Mus musculus); assay: Activation of Nrf2 in mouse BV-2 cells assessed as increase in total Nrf2 level by Western blot analysis; assay type: cell-based; outline: as §4
[14] = molecular target: T2, Nuclear factor erythroid 2-related factor 2 (Mus musculus); assay: Activation of Nrf2 in mouse BV-2 cells assessed as increase in total Nrf2 level at 0.3 uM by Western blot analysis relative to control; assay type: cell-based; outline: as §4
[15] = molecular target: T2, Nuclear factor erythroid 2-related factor 2 (Mus musculus); assay: Activation of Nrf2 in mouse BV-2 cells assessed as increase in total Nrf2 level at 10 uM by Western blot analysis relative to control; assay type: cell-based; outline: as §4
SH-SY5Y = assay: Antioxidant activity in human SH-SY5Y cells assessed as increase in NQO1 level at 0.3 to 3 uM incubated for 6 to 24 hrs by Western blot analysis relative to control; assay type: functional
Outline: (§5)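 SH-SY5Y neuroblastoma cells treated for 6 or 24 h, then harvested; NQO1, GCLM, GCLC protein by Western blot with β-actin loading control; at least duplicate cultures, averaged, fold of untreated control ± SEM; paired t test.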

[16] = molecular target: T3, Nuclear factor erythroid 2-related factor 2 (Homo sapiens) (UniProt Q16236); assay: Activation of Nrf2 in human SH-SY5Y cells assessed as increase in GCLM level at 0.3 to 3 uM incubated for 6 to 24 hrs by Western blot analysis relative to control; assay type: cell-based; outline: as §5
T3 sequence (whole entry): T1 sequence (Q16236 whole entry)

COc1ccccc1OS(=O)(=O)/C=C/c1ccccc1Cl
EC50 [1]: 76 nM | fold change (FC) [2]: 10.7 | fold change (FC) [3]: 5.3 | fold change (FC) [4]: 2.3 | fold change (FC) [5]: 10.3 | fold change (FC) [6]: 5.6 | viability at 6 h, 1 µM [7]: 98% | viability at 6 h, 3 µM [8]: 97.6% | viability at 6 h, 10 µM [9]: 95.9% | Activity [10]: Dose-dependent effect | fold change (FC) [11]: 4 | fold change (FC) [12]: 17.6 | Activity [13]: Dose-dependent effect | fold change (FC) [14]: 3.3 | fold change (FC) [15]: 6.7 | fold change (FC) (SH-SY5Y): 4.7 | fold change (FC) [16]: 2.9
